Test results: ChEMBL document CHEMBL1122206, “Use of adenine nucleotide derivatives to assess the potential of exo-active-site-directed reagents as species- or isozyme-specific enzyme inactivators. 5. Interactions of adenosine 5'-triphosphate derivatives with rat pyruvate kinases, Escherichia coli thymidine kinase, and yeast and rat …” (1982)

What was measured:
[1] = Extent of inactivation caused by the compound was reported.; assay type: functional
[2] = molecular target: T1, Hexokinase-2 (Rattus norvegicus) (UniProt P27881); assay: Time dependent inhibition of hexokinase 2 activity after 6 h, at 5 mM compound
T1 sequence (whole entry): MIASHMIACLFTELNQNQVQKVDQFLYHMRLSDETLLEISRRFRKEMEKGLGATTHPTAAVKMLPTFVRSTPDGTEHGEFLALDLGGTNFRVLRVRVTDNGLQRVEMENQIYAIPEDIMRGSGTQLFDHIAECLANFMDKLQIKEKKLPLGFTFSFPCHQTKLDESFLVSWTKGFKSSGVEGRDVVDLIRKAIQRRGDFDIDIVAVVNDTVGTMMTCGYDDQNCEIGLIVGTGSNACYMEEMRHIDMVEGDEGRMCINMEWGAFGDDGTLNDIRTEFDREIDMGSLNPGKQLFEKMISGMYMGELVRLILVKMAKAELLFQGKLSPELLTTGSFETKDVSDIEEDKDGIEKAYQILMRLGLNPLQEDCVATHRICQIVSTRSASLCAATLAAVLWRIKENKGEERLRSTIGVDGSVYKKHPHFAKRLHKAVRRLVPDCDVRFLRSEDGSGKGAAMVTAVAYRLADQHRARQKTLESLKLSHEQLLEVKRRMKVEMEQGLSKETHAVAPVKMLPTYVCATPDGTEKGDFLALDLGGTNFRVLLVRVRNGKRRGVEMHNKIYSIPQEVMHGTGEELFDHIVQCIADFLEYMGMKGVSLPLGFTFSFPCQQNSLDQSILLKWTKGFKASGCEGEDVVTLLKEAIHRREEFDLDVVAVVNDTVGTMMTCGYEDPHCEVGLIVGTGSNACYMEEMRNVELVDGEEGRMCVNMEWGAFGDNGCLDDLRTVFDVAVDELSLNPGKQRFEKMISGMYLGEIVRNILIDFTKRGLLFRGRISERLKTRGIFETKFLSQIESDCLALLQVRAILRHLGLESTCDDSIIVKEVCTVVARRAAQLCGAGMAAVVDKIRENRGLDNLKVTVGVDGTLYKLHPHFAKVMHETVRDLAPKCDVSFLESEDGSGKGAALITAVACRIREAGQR

[3] = molecular target: Thymidine kinase (Escherichia coli) (UniProt P23331); assay: Compound tested for the loss of thymidine kinase activity from Escherichia coli after 6 hr at 0 degrees C at 10 mM
Thymidine kinase (Escherichia coli), sequence (P23331 whole entry, looked up): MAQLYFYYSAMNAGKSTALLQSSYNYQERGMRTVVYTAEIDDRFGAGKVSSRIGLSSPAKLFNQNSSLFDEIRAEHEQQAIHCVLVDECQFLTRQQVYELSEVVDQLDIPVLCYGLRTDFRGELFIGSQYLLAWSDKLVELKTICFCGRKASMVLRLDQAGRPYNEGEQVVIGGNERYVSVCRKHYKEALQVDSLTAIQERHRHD

[4] = molecular target: Thymidine kinase (Escherichia coli) (UniProt P23331); assay: Compound was tested for the initial inhibition of thymidine kinase by 1.4 mM compound in the presence of 5.7 mM ATP
[5] = molecular target: T2, Hexokinase-3 (Rattus norvegicus) (UniProt P27926); assay: Time dependent inhibition of Hexokinase type III activity after 6 hr, at 22 degrees celsius, at 5 mM compound
T2 sequence (whole entry): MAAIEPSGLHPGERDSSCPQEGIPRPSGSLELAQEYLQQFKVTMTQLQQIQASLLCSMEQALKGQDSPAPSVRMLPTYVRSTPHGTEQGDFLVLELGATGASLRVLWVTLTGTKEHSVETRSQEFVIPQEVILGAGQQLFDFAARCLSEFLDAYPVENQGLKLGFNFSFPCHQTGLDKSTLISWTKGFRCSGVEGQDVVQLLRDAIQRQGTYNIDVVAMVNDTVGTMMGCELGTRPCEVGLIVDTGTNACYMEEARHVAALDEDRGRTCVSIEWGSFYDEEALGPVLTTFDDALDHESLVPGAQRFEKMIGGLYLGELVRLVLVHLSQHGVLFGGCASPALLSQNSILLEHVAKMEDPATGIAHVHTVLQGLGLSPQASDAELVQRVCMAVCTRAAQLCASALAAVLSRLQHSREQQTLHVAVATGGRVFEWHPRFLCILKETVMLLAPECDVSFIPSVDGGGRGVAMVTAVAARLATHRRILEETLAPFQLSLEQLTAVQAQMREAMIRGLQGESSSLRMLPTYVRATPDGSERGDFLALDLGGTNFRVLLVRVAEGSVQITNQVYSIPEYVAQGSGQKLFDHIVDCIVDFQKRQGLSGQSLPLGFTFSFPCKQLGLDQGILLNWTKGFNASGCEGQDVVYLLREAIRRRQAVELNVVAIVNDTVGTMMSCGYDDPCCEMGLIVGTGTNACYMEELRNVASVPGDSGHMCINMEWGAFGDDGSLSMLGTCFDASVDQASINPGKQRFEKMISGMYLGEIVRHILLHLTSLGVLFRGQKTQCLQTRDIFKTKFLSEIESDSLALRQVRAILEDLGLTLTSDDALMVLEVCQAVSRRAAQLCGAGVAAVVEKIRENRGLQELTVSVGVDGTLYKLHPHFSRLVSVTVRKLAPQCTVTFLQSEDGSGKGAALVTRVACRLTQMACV

[6] = molecular target: T2, Hexokinase-3 (Rattus norvegicus); assay: Time dependent inhibition of Hexokinase type III activity after 6 h, at 22 degrees celsius, at 5 mM
[7] = molecular target: Thymidine kinase (Escherichia coli) (UniProt P23331); assay: Compound was tested for the initial inhibition of thymidine kinase by 1.4 mM compound in the presence of 5.7 mM ATP in Escherichia coli
[8] = molecular target: T2, Hexokinase-3 (Rattus norvegicus); assay: Substrate activity for rat hexokinase III as 1:1 Mg complex at 5.0 mM
Method in brief: (§1)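 Hexokinase activity read at 22 °C as A340 change, coupled to glucose-6-phosphate dehydrogenase, in 0.05 M Tris-HCl pH 7.6 with 6.6 mM MgCl2, 10 mM α-D-glucose and 0.93 mM NADP. Donor was 5.0 mM MgATP derivative (1:1 Mg complex) in place of ATP. Yeast HK was isoelectric-focused. Rat HK I and III came from electrofocused liver extract, HK II from dialysed muscle extract.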

[9] = molecular target: T3, Hexokinase-1 (Rattus norvegicus) (UniProt P05708); assay: Time dependent inhibition of Hexokinase type I activity after 6 h, at 22 degrees celsius, at 5 mM compound
T3 sequence (whole entry): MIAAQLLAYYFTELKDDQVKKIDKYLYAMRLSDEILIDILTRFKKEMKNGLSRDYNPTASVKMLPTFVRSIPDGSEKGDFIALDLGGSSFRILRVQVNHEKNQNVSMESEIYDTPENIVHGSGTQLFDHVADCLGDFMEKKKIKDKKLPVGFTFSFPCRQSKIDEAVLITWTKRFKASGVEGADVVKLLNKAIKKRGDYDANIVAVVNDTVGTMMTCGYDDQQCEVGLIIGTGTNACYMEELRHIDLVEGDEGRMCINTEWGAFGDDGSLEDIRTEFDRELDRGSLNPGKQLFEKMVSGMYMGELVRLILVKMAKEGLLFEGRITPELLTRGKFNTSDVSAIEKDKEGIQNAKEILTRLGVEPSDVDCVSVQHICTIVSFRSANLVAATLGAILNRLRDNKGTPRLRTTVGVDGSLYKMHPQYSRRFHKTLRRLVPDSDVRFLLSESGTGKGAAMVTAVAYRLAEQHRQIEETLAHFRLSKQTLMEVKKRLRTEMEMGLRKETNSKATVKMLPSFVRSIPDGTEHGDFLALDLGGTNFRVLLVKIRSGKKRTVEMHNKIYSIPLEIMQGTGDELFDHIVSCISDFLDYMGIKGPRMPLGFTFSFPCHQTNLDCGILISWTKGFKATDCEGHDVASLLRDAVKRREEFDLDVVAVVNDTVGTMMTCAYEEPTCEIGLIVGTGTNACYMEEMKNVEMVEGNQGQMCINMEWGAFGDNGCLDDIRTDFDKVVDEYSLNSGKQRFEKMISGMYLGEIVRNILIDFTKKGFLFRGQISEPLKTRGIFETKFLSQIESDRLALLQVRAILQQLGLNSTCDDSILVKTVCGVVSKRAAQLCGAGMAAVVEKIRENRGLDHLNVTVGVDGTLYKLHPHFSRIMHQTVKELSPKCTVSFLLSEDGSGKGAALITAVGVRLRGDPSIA

[10] = Tested for the velocity of 2.8 mM compound relative to that of 2.8 mM MgATP in the assay
Method in brief: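 E. coli TK substrate test. 0.5 h after adding inhibitor, the mixture was diluted to 2.8 mM derivative in thymidine assay medium without ATP and with 1.42 mM MnCl2. Incubated 15 min at 37 °C, in the linear range. [14C]TMP formed was compared with that from 2.8 mM ATP under the same conditions.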

[11] = molecular target: T1, Hexokinase-2 (Rattus norvegicus); assay: Substrate activity against Rat hexokinase II as 1:1 Mg complex at 5.0 mM; method in brief: as §1
Saccharomyces cerevisiae [12] = assay: Substrate activity against yeast hexokinase as 1:1 Mg complexes at 5.0 mM; method in brief: as §1
Saccharomyces cerevisiae [13] = assay: Compound was tested for time dependent inhibition of hexokinase activity after 6 hr, at 22 degrees celsius, with 5 mM ATP derivative in yeast hexokinase
[14] = molecular target: T3, Hexokinase-1 (Rattus norvegicus); assay: Substrate activity for rat hexokinase I as 1:1 Mg complex at 5.0 mM; method in brief: as §1
[15] = molecular target: Thymidine kinase (Escherichia coli) (UniProt P23331); assay: Compound was tested for the lose of thymidine kinase activity after 6 h, at 0 degrees celsius, with 10 mM ATP derivative. values were expressed in percent
[16] = molecular target: Thymidine kinase (Escherichia coli) (UniProt P23331); assay: Compound was tested for the initial inhibition of Thymidine kinase by 1.4 mM compound in the presence of 5.7 mM ATP
[17] = molecular target: T3, Hexokinase-1 (Rattus norvegicus); assay: Time dependent inhibition of Hexokinase, type I activity after 6 h, at 22 degrees celsius, at 5 mM compound
[18] = molecular target: Thymidine kinase (Escherichia coli) (UniProt P23331); assay: Compound was tested for the loss of Thymidine kinase activity from Escherichia coli after 6 h at 0 degrees C at 10 mM
Saccharomyces cerevisiae [19] = assay: Compound was tested for time dependent inhibition of hexokinase activity after 6 h at 22 degrees celsius, with 5 mM compound in yeast hexokinase
Saccharomyces cerevisiae [20] = assay: Time dependent inhibition of hexokinase activity after 6 hr, at 22 degrees celsius, with 5 mM ATP derivative in yeast.
[21] = molecular target: Thymidine kinase (Escherichia coli) (UniProt P23331); assay: Compound was tested for the loss of thymidine kinase activity from Escherichia coli after 6 hr at 0 degrees C at 10 mM
[22] = molecular target: T1, Hexokinase-2 (Rattus norvegicus); assay: Time dependent inhibition of hexokinase 2 activity after 6 h, at 10 mM compound
[23] = molecular target: T3, Hexokinase-1 (Rattus norvegicus); assay: Time dependent inhibition of Hexokinase type I activity after 6 h, at 0 degrees celsius, at 10 mM compound
[24] = molecular target: T2, Hexokinase-3 (Rattus norvegicus); assay: Time dependent inhibition of Hexokinase type III activity after 6 h, at 0 degrees celsius, at 10 mM

| SMILES | inhibition [2] [%] | inhibition [4] [%] | inhibition [6] [%] | Relative velocity [8] | inhibition [9] [%] | Velocity [10] [%] | Relative velocity [11] | Relative velocity (Saccharomyces cerevisiae [12]) | Relative velocity [14] | other results |
| --- | --- | --- | --- | --- | --- | --- | --- | --- | --- | --- |
| O=C(CI)NCCCCCCNc1ncnc2c1ncn2[C@@H]1O[C@H](COP(=O)(O)OP(=O)(O)OP(=O)(O)O)[C@@H](O)[C@H]1O | 35 | 0 | – | – | – | – | – | – | – | Inactivation [1]: > 90%; inhibition [3]: 0%; inhibition [5]: 33% |
| O=C(CI)NCCNc1ncnc2c1ncn2[C@@H]1O[C@H](COP(=O)(O)OP(=O)(O)OP(=O)(O)O)[C@@H](O)[C@H]1O | 0 | – | 0 | 0.5 | 0 | 35 | 0.34 | 0.75 | 0.58 | inhibition [7]: 3%; inhibition (Saccharomyces cerevisiae [13]): 0%; inhibition [15]: 0% |
| O=C(CI)NCCCNc1ncnc2c1ncn2[C@@H]1O[C@H](COP(=O)(O)OP(=O)(O)OP(=O)(O)O)[C@@H](O)[C@H]1O | 0 | – | 0 | – | – | 32 | – | – | – | inhibition [16]: 6%; inhibition [17]: 0%; inhibition [18]: 0%; inhibition (Saccharomyces cerevisiae [19]): 0% |
| O=C(CI)NCCCCCCCNc1ncnc2c1ncn2[C@@H]1O[C@H](COP(=O)(O)OP(=O)(O)OP(=O)(O)O)[C@@H](O)[C@H]1O | 30 | – | 20 | – | 20 | 38 | – | – | – | inhibition [7]: 10%; inhibition (Saccharomyces cerevisiae [20]): 22%; inhibition [15]: 0% |
| NC(=O)CI.Nc1ncnc2c1ncn2[C@@H]1O[C@H](COP(=O)(O)OP(=O)(O)OP(=O)(O)O)[C@@H](O)[C@H]1O | 7 | – | 0 | – | 5 | – | – | – | – | inhibition (Saccharomyces cerevisiae [19]): 0% |
| O=C(CI)NCCCCNc1ncnc2c1ncn2[C@@H]1O[C@H](COP(=O)(O)OP(=O)(O)OP(=O)(O)O)[C@@H](O)[C@H]1O | 0 | 39 | – | – | – | 68 | – | – | – | inhibition [3]: 0%; inhibition (Saccharomyces cerevisiae [20]): 0%; inhibition [5]: 0% |
| O=C(CI)NCCCCCC(=O)NCCCCCCNc1ncnc2c1ncn2[C@@H]1O[C@H](COP(=O)(O)OP(=O)(O)OP(=O)(O)O)[C@@H](O)[C@H]1O | 0 | 8 | 0 | 1.37 | 0 | 37 | 0.63 | 1.02 | 1.25 | inhibition (Saccharomyces cerevisiae [13]): 0%; inhibition [21]: 0% |
| O=C(CI)NCC(=O)NCCCCCCNc1ncnc2c1ncn2[C@@H]1O[C@H](COP(=O)(O)OP(=O)(O)OP(=O)(O)O)[C@@H](O)[C@H]1O | – | – | – | 2.06 | – | 63 | 0.63 | 0.52 | 0.92 | inhibition [22]: 0%; inhibition [23]: 0%; inhibition [24]: 0% |
